Results published in ChEMBL document CHEMBL4513216, “Probing the Open Global Health Chemical Diversity Library for Multistage-Active Starting Points for Next-Generation Antimalarials” (ACS Infect Dis, 2020).

Test: Toxicity liver stage against HepG2, at 10uM
Format: cell-based
Parameters: test concentration 10 uM, cell line HepG2-A16-CD81EGFP
Details: human, HepG2-A16-CD81EGFP cells; read-out: INHIBITION
Method in brief: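 Uninfected HepG2-A16-CD81EGFP cells, 3 × 10^3 per well, 1536-well, plated on prespotted compound at 10 μM final, parasite-free screening media added to match infected plates; puromycin 10 μM positive, DMSO 0.5% negative; run in parallel with 48 h PbLuc assay at 37 °C, 5% CO2; viability by CellTiter-Glo luminescence, normalized to controls.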

Compound	cytotoxicity at 10 µM
CC(C)n1cnnc1CNC(=O)c1cnn(Cc2ccccc2)c1	0.536%
Cc1cc(CN(C)C(=O)c2ccc(Cl)cc2N2CCCC2=O)no1	-15.9%
O=C(Nc1nc2c(s1)CN(S(=O)(=O)C1CC1)CC2)c1cccc(Cl)c1	1.55%
CC(C)CN1C[C@@H]2OCC(=O)N(c3ccccc3)[C@@H]2C1	1.08%
O=C(Cn1ccc2ccc(Br)cc21)NCc1ccc(C(=O)O)cc1	6.46%
Cc1noc(C)c1CN(C)C(=O)c1cnc(C2CC2)nc1O	-4.65%
CN1CCN(C(=O)Cn2nc(C(F)(F)F)c(Br)c2C2CC2)CC1	-8.5%
CCc1nc(NC2CCN(CC(=O)NC3CC3)CC2)c2cnn(C)c2n1	4.99%
CC(C(=O)N1CCCN(Cc2cnn(C)c2)CC1)n1ccnc1 (centres undefined)	-13.8%
CN(C)C(=O)c1cccc(C[S+]([O-])CC(=O)NC2CCCC2)c1 (centres undefined)	5.79%
O=C1CC2(CCN(Cc3ccoc3)C2)CN1c1cncnc1 (centres undefined)	-69.4%
Cc1cc2nc(SCC(=O)N3CCCC3)n(Cc3ccco3)c(O)c-2n1	7.19%
COCCCNC(=O)CN(C)C(C)c1nc(C(C)C)no1 (centres undefined)	8.24%
CC(C)CC(=O)Nc1cccc(CNCc2cccs2)c1	0.25%
Cc1ccccc1OCCN(C)C(=O)NC(C)c1nncn1C (centres undefined)	-12.5%
O=C(NCc1nncn1-c1ccccc1)C1CC(=O)N(CC2CC2)C1 (centres undefined)	-2.97%
CCOC(=O)N1[C@@H](c2ccco2)[C@@H](CO)C[C@]12CCCCNC2=O	0.644%
CS(=O)(=O)c1cccc2c1CCCN2C(=O)Cc1cccc(F)c1	8.14%
CC(=O)Nc1nc(C2CCN(CC(N)=O)CC2)cs1	-2.76%
c1cncc(OC[C@]23COC[C@H]2CN(Cc2cccs2)C3)c1	-13%
CCN(Cc1cccc(F)c1)S(=O)(=O)N1CCOCC1	-1.71%
CN1CCN2CCN(Cc3ccccc3Cn3cccn3)CC2C1 (centres undefined)	-133%

Compound	cytotoxicity at 10 µM
COC(=O)[C@H](C)NC(=O)Cn1ccc2ccc(F)cc21	-0.112%
O=C1CC(N(C(=O)c2csc(-c3ccccc3)n2)C2CC2)C(=O)N1 (centres undefined)	15.2%
Cc1cccc(N2CCN(c3ccn4c(=O)[nH]nc4n3)CC2)c1C	36%
c1cnc(N2CCO[C@H]3CN(Cc4csnn4)C[C@H]32)nc1	-70.7%
CCOc1ccc(CN2CCCC(c3nn(C)c(=O)n3CC)C2)cn1 (centres undefined)	-2.85%
COc1ccc(C(=O)NCC(c2cccn2C)N2CCCC2)cc1OC (centres undefined)	6.86%
CCc1oc2ccc(NS(=O)(=O)CC)cc2c1C(=O)OC	5.05%
Cc1csc(N2CCCN(C3Cc4ccccc4C3)CC2)n1	10.3%
CCNC(=O)NC(=O)CNC1(c2noc(C)n2)CCCCC1	-1.3%
Cn1cc(CN2CCC3(CC2)CN(C(=O)c2cnccn2)CCO3)cn1	-5.49%
Cc1cccc(C2CCCN(S(=O)(=O)c3cccnc3)C2)n1 (centres undefined)	4.05%
Fc1cccnc1O[C@@H]1CN(Cc2ccco2)[C@@H]2CCCO[C@@H]21	5.08%
NCC1CCC(C(NC(=O)CC2CCCCC2)c2ccccn2)CC1 (centres undefined)	-7.19%
COCCC(Cc1cccc(Br)c1)C(=O)NCC(N)=O (centres undefined)	9.74%
O=C(Cn1ccnc1)N1C[C@@H]2CC[C@H](Oc3ccccc3Cl)[C@@H]2C1	11.9%
CC(C)Nc1cc(N2CCC(n3cc(C4CC4)nn3)CC2)ncn1	7.88%
O=C(CO)N1C[C@H]2CN(Cc3cccc(F)c3)C(=O)[C@H]2C1	-82.3%
CCOCC(O)CN1CCN(C(=O)c2ccc3c(c2)COC3)CC1 (centres undefined)	-0.0716%
COCCO[C@H]1COCCN(C2CCN(C)CC2)C1	3.08%
O=C(C1CC(c2ccccc2)=NO1)N1CCc2ccccc21 (centres undefined)	-0.643%
Cc1cc(N)nc(SC2CCCN(Cc3ccccc3)C2=O)n1 (centres undefined)	-5.45%
COc1ccc(CC2CN(C3CCSCC3)CCO2)cc1 (centres undefined)	4.49%

Compound	cytotoxicity at 10 µM
Cc1cc(N2CCc3cnc(C)nc3C2)n2nc(C(F)(F)F)nc2n1	0.769%
Cc1n[nH]c(C)c1CCC(=O)N1CCC(O)(CN2CCOCC2)C1 (centres undefined)	3.38%
COc1ccc2[nH]c(=O)c(CN(C)CCN3CCCC3)cc2c1	1.97%
Cn1cc(C2CCCN2C(=O)CCCc2cccs2)cn1 (centres undefined)	-2.12%
O=C(NC1CCCCC1)c1nnc2ccc(N3CCOCC3)cc2n1	5.97%
Cn1ccnc1CNc1nccc(-c2ncnn2C)n1	-6.47%
O=C(c1ccncc1)N1Cc2ccccc2OC2(CCOCC2)C1	-1.03%
NC(=O)c1cccc(CC2CCN(C(=O)CCc3cccc(F)c3)C2)c1 (centres undefined)	-3.75%
Cc1cccc(-c2nc(C)nn2CN2CCC3(CC2)OCCO3)c1	-13.8%
Cc1nnc2n1CCN(C(C(N)=O)c1ccc(F)cc1)C2 (centres undefined)	-13.5%
O=C(NCCC1=CCCCC1)c1cc(-c2ccc(O)cc2)n[nH]1	38.8%
COc1ncccc1C1CC(=O)NCc2nc3sccn3c21 (centres undefined)	3.86%
Cc1cnn(CCC(=O)N2CCC(Nc3cccnn3)CC2)c1	-8.11%
COc1cccc(NC(=O)NC(C)c2ccc3c(c2)CC(=O)N3)c1 (centres undefined)	-3.49%
COc1ccccc1[C@@H]1CN(Cc2nccn2C)C[C@H]1C(=O)O	-4.83%
Cc1cnn(CC2CCCCN2C(=O)c2sccc2C#N)c1 (centres undefined)	0.185%
CN1C[C@H]2CC[C@@H](CC1=O)N2C(=O)c1ccc(-c2ccccc2)[nH]c1=O	5.91%
Cc1[nH]ccc1C(=O)N1CCC(c2nnc(Cn3cccn3)n2C)CC1	-11.5%
Cc1nccc(C(=O)N2CCCN(Cc3cnn(C(C)C)c3)CC2)n1	-0.239%
CCCc1nc(CN2CCOC(Cn3cccn3)C2)no1 (centres undefined)	-27.1%
CCc1nc(N)sc1C(=O)N1CCCC(COc2cccc(C)c2)C1 (centres undefined)	-140%
CCC(CC)c1cc(C(=O)N2CCCC(n3cncn3)C2)on1 (centres undefined)	-13.1%

Compound	cytotoxicity at 10 µM
COCc1cc(N2CCN(C3CCCCC3)CC2)n2nccc2n1	3.59%
O=C(CCn1ccc2ncccc2c1=O)N1CCCC1	-1.93%
O=C(CN1CCC[C@H]1C(=O)O)NCCOc1cccc(Cl)c1	-22.6%
CC(C)C(=O)NCCc1nc(-c2ccncc2)n[nH]1	7.78%
O=C(Cc1ccccn1)N1CCc2ncnc(NC3CCC3)c2CC1	3.25%
O=C(Cc1ccccc1Cl)Nc1ccn(CCN2CCOCC2)n1	-5.44%
CC(C)NC(=O)N1CC[C@@H]2CN(S(C)(=O)=O)CCO[C@@H]2C1	-102%
CN(C)S(=O)(=O)N1CC(c2nc(N)ncc2-c2ccc(F)cc2)C1	-4.64%
CN(CCn1ccc2ccccc21)C(=O)Cc1n[nH]c(=O)[nH]1	-16.4%
Cc1ccc(C(NC(=O)Cn2cc(C3CC3)nn2)C2CC2)cc1 (centres undefined)	-5.36%
CS(=O)(=O)NCCC1CCCN(Cc2ccccc2F)C1 (centres undefined)	-1.25%
CNC(=O)C1Cn2ccnc2C2(CCN(C(=O)NC3CCCC3)CC2)O1 (centres undefined)	-104%
Cc1nn(C)c(N(C)C)c1CNC1CCOc2ccccc21 (centres undefined)	-9.66%
COc1ccc(CN2CC[C@H]3[C@H]2CC(=O)N3Cc2cccc(C)n2)cc1	1.2%
Cn1c(=O)ccn(CC(=O)Nc2cccnc2)c1=O	-1.58%
COc1ncccc1C(Cc1ccsc1)NC(=O)Cn1cccnc1=O (centres undefined)	-5.47%
O=C(NC1CCCC1)c1nc2c(o1)CN(C(=O)CCO)C2	5.38%
CCn1ccnc1C1CCN(C(=O)C(O)c2ccc(OC)cc2)CC1 (centres undefined)	0.171%
Cn1ncc(-c2cc(-c3cccc(O)c3)nc(N)c2C#N)c1C1CC1	79.1%
Cc1nn(C)c(C)c1NC(=O)CNc1ccc(F)c(C(F)(F)F)c1	0.0371%
c1nc(NCc2cc3n(n2)CCN(C2CCCCC2)C3)c2nc[nH]c2n1	24.2%
CCCc1cc(=O)[nH]c(SCc2ccccn2)n1	-3.53%

Compound	cytotoxicity at 10 µM
CCn1cnnc1CNC(=O)c1cc(Cl)c(I)cc1OC	-14.4%
CC1(C)CC(CC(=O)N2CC(C)(C)[C@@](C)(O)C2)CC(C)(C)N1	-4.84%
COCCCNC(=O)CN(C)C(=O)c1ccc(-n2cccc2)cc1O	-13.5%
Cc1nc[nH]c1C(=O)N1CCC2(CN(C)C(=O)O2)C1 (centres undefined)	2.99%
Cc1nc(CN2CCC(CNC(=O)CCC3CCCC3)CC2)oc1C	-1.29%
CCc1nsc(N2CCCN(C(=O)c3ccc(CC)o3)CC2)n1	7.76%
Cc1nn(C)c2ncc(S(=O)(=O)N3CCCN4CCCC4C3)cc12 (centres undefined)	-0.334%
CC(=O)N1C[C@H](c2cc(O)nc(C)n2)[C@@H](c2ccccc2F)C1	1.65%
CCS(=O)(=O)N1CCO[C@H]2[C@H](Oc3ncccc3F)CC[C@@H]21	2.63%
CC(=O)N1CCCC1c1cccc(NCc2ccccc2F)n1 (centres undefined)	-13.8%
CCS(=O)(=O)N1CCC2(CCCC(=O)N2C)CC1	0.817%
CCc1ncc2c(n1)CN(Cc1cn3ccsc3n1)CC2	-8.26%
CCC1CN(CC(=O)NCc2ccco2)CCO1 (centres undefined)	-7.66%
CCCS(=O)(=O)N1CC[C@H]2O[C@@H](c3nc(C)no3)CC[C@H]21	-2.48%
CC(C)c1noc(C(C)N2CCC(c3nc4ccccc4o3)CC2)n1 (centres undefined)	8.05%
CN(C)CCC(Nc1nc(N)nc2c1CCNCC2)c1ccccc1 (centres undefined)	-4.32%
CC(C)c1cc(C(=O)N(c2ccc(F)cn2)C2CCOCC2)on1	-9.01%
CCC(c1nc(C(C)C)nn1-c1ccccn1)n1cccn1 (centres undefined)	5.66%
CN(C)c1ccc(CN(CC2CCCO2)C(=O)c2csnn2)cc1 (centres undefined)	-1.59%
CCc1nc(CN2CCCC(NCc3cnn(C(C)(C)C)c3)C2)no1 (centres undefined)	-6.77%
CN(C)C(=O)N1CCCC(C(=O)N(C)CCCc2cnn(C)c2)C1 (centres undefined)	-0.645%
